Laboratory results from article PMC8434889 (Bioorganic Chemistry, 2021).

Assays:
[1] = test system: IFN-γ; assay: Con A-induced cytokine production in splenocytes, IFN-γ; assay type: cell-based; settings: Mus musculus, Splenocyte, 48 h, read-out: IC50 IFN-γ
[2] = test system: IL-6; assay: LPS-induced cytokine production in splenocytes, IL-6; assay type: cell-based; settings: Mus musculus, Splenocyte, 48 h, read-out: IC50 IL-6
[3] = Cytotoxicity in RAW264.7 cell; assay type: cell-based; settings: mouse, RAW264.7 macrophage cells
In short: (§1)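 MTT assay after 48 h culture in triplicate with or without test compound. Cells: 8 × 10^5 BALB/c splenocytes or 1 × 10^5 RAW264.7 cells. MTT reagent (5 mg/mL) added 4 h before end of culture; formazan dissolved in DMSO; absorbance at 570 nm. CC50 from log(inhibitor)–normalized response nonlinear fit.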

[4] = test system: LPS-induced B cell proliferation of murine splenocytes; assay: LPS-induced B-cell proliferation; assay type: cell-based, mouse; settings: 48 h; for IC50: Mus musculus, B-cell, read-out: LPS-induced B-cell proliferation IC50
In short: (§2)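 Splenocytes from 6–8-week-old female BALB/c mice, with erythrocytes lysed in NH4Cl/Tris buffer (pH 7.2), in RPMI 1640 with 10% FBS and penicillin/streptomycin. Cells at 5 × 10^5 in triplicate for 48 h with or without test compound (DMSO stock diluted in medium). Stimulation: ConA 1 μg/mL for T cells or LPS 10 μg/mL for B cells. [3H]thymidine 0.5 μCi/well pulse for 8 h, filter harvest, scintillation counting. IC50 from log(inhibitor)–normalized response nonlinear fit.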

[5] = test system: IL-17; assay: Con A-induced cytokine production in splenocytes, IL-17; assay type: cell-based; settings: Mus musculus, Splenocyte, 48 h, read-out: IC50 IL-17
[6] = test system: IL-6; assay: LPS-induced cytokine production in RAW264.7 cell, IL-6; assay type: cell-based; settings: Mus musculus, RAW264.7, 48 h, read-out: IL-6 IC50
In short: (§3)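 Murine RAW264.7 macrophages grown in DMEM with 10% FBS, 2 mM L-glutamine and penicillin/streptomycin at 37 °C, 5% CO2. Cells at 1 × 10^5 in triplicate with or without test compound, then LPS 10 μg/mL for 48 h. Supernatant IL-1β, IL-6 and TNF-α by ELISA. IC50 from log(inhibitor)–normalized response nonlinear fit.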

[7] = test system: IL-1β; assay: LPS-induced cytokine production in splenocytes, IL-1β; assay type: cell-based; settings: Mus musculus, Splenocyte, 48 h, read-out: IC50 IL-1β
[8] = test system: IL-1β; assay: LPS-induced cytokine production in RAW264.7 cell, IL-1β; assay type: cell-based; settings: Mus musculus, RAW264.7, 48 h, read-out: IL-1β IC50
In short: as §3

[9] = Splenocytes cytotoxicity; assay type: cell-based; settings: female, BALB/c, mouse, murine splenocytes
In short: as §1

[10] = test system: Con A-induced T cell proliferation of murine splenocytes; assay: Con A-induced T-cell proliferation; assay type: cell-based, mouse; settings: 48 h; for IC50: Mus musculus, T-cell, read-out: Con A-induced T-cell proliferation IC50
In short: as §2

[11] = test system: IL-6; assay: Con A-induced cytokine production in splenocytes, IL-6; assay type: cell-based; settings: Mus musculus, Splenocyte, 48 h, read-out: IC50 IL-6
[12] = test system: Huh7 cell; settings: read-out: Huh7 cell CC50; MTT, 2 days
[13] = test system: TNF-α; assay: LPS-induced cytokine production in RAW264.7 cell, TNF-α; assay type: cell-based; settings: Mus musculus, RAW264.7, 48 h, read-out: TNF-α IC50
In short: as §3

[14] = molecular target: SARS-Cov2 spike glycoprotein (Severe acute respiratory syndrome coronavirus 2, UniProt P0DTC2); assay: cell-based; assay type: cell-based, SARS-CoV-2
[15] = in vitro; settings: human

SMILES | IC50 [1] [nM] | IC50 [2] [nM] | CC50 at 48 h [3] [µM] | IC50 [4] [µM] | IC50 [5] [nM] | IC50 [6] [µM] | IC50 [7] [nM] | IC50 [8] [nM] | CC50 at 48 h [9] [µM] | IC50 [10] [µM] | IC50 [11] [nM] | CC50 [12] [µM] | IC50 [13] [µM] | EC50 [14] [µM] | LPS-induced B-cell proliferation IC50 ([4]; murine splenocytes, LPS 10 μg/mL) | CC50 [15] [µM] | Con A-induced T-cell proliferation IC50 ([10]; murine splenocytes, Con A 1 μg/mL) | 2019nCoV-S-HIV EC50 [14]
CCN(CCCC(C)Nc1ccnc2cc(Cl)ccc12)CCNC(=O)C(F)(F)C1CCN(CC(O)C(F)(F)F)CC1 (centres unmarked) [Compound 9, N-(2-((4-((7-Chloroquinolin-4-yl)amino)pentyl)(ethyl)amino)ethyl)-2,2-difluoro-2-(1-(3,3,3-trifluoro-2-hydroxypropyl)piperidin-4-yl)acetamide] | 1230 ± 230 | 10 ± 10 | 48.64 ± 0.18 | 1.07 ± 0.23 | 1040 ± 200 | 1.61 ± 0.25 | 210 ± 80 | 720 ± 170 | 5.71 ± 1.04 | 2.85 ± 0.49 | 160 ± 80 | 16.7 | 15.9 ± 0.45 | 32.8 |  |  |  | 
CCN(CCCC(C)Nc1ccnc2cc(Cl)ccc12)CCNC1CNC1 (centres unmarked) [Compound 5, N^1-(2-(Azetidin-3-ylamino)ethyl)-N^4-(7-chloroquinolin-4-yl)-N^1-ethylpentane-1,4-diamine] |  |  |  | > 250 |  |  |  |  | > 250 | > 250 |  |  |  | > 80 | lost activity completely | > 80 | lost activity completely | 
CCN(CCCC(C)Nc1ccnc2cc(Cl)ccc12)CCNC(=O)C(F)(F)C1CCN(CCOCCOC)CC1 (centres unmarked) [Compound 10, N-(2-((4-((7-Chloroquinolin-4-yl)amino)pentyl)(ethyl)amino)ethyl)-2,2-difluoro-2-(1-(2-(2-methoxyethoxy)ethyl)piperidin-4-yl)acetamide] | 610 ± 340 | 1480 ± 810 | 125 ± 45.7 | 1.42 ± 0.15 | 250 ± 30 | 2.52 ± 0.36 | 3 ± 2 | 1810 ± 830 | 8.1 ± 0.77 | 4.27 ± 0.33 | 2700 ± 1160 | 5.75 | 24.4 ± 6.05 | 5.53 |  |  |  | 
CCN(CCCC(C)Nc1ccnc2cc(Cl)ccc12)CCNC(=O)C(F)(F)C1CCN(C(=O)C2OC(OC)C3OC(C)(C)OC23)CC1 (centres unmarked) [Compound 11, N-(2-((4-((7-Chloroquinolin-4-yl)amino)pentyl)(ethyl)amino)ethyl)-2,2-difluoro-2-(1-(6-methoxy-2,2-dimethyltetrahydrofuro[3,4-d][1,3]dioxole-4-carbonyl)piperidin-4-yl)acetamide] | 350 ± 180 | 170 ± 110 | 47.71 ± 0.15 | 2.99 ± 0.73 | 170 ± 60 | 1.87 ± 0.44 | 40 ± 30 | 1190 ± 410 | 11.24 ± 0.08 | 2.49 ± 0.11 | 450 ± 180 | 16.9 | 4.41 ± 1.66 | 25.2 |  |  |  | 
CCN(CCCC(C)Nc1ccnc2cc(Cl)ccc12)CCNC12CC(N)(C1)C2 (centres unmarked) [Compound 6, N^1-(2-((4-((7-Chloroquinolin-4-yl)amino)pentyl)(ethyl)amino)ethyl)bicyclo[1.1.1]pentane-1,3-diamine] |  |  |  | 15.2 ± 0.46 |  |  |  |  | 32.4 ± 6.22 | 16.7 ± 0.34 |  |  |  | 40.5 |  | 24.9 |  | 
CCN(CCCC(C)Nc1ccnc2cc(Cl)ccc12)CCNC(=O)C(F)(F)C1CCNCC1 (centres unmarked) [Compound 8, N-(2-((4-((7-Chloroquinolin-4-yl)amino)pentyl)(ethyl)amino)ethyl)-2,2-difluoro-2-(piperidin-4-yl)acetamide] |  |  |  | 28.3 ± 6.13 |  |  |  |  | 71.6 ± 3.47 | 45.4 ± 1.43 |  |  |  | 31.6 |  | 27.3 |  | 
CCN(CCCC(C)Nc1ccnc2cc(Cl)ccc12)CCNC(=O)CCOCCOCCOCCOCCOCC(=O)Nc1ccc2c(c1)OC(F)(F)O2 (centres unmarked) [Compound 15, N^18-(2-((4-((7-Chloroquinolin-4-yl)amino)pentyl)(ethyl)amino)ethyl)-N1-(2,2-difluorobenzo[d][1,3]dioxol-5-yl)-3,6,9,12,15-pentaoxaoctadecanediamide] | 1670 ± 440 | 1510 ± 530 |  | 1.44 ± 0.56 | 1760 ± 720 | 9.63 ± 3.75 | 3340 ± 620 | 3840 ± 1250 | 6.07 ± 0.4 | 1.32 ± 0.06 | 470 ± 160 |  | 10.7 ± 3.99 | 20.4 |  | 21.7 |  | marginal potency
CCN(CCO)CCCC(C)Nc1ccnc2cc(Cl)ccc12 (centres unmarked) [Compound 2, hydroxychloroquine, reference compound] | 440 ± 10 | 860 ± 570 | 25.3 ± 4.38 | 14.2 ± 0.21 | 620 ± 230 | 16.5 ± 0.55 | 1490 ± 320 | 3510 ± 150 | 26.8 ± 2.81 | 18.2 ± 1.45 | 5780 ± 2390 |  | 10 ± 2.97 | > 80 |  | > 80 |  | ineffective
CCN(CC)CCCC(C)Nc1ccnc2cc(Cl)ccc12 (centres unmarked) [Compound 1, chloroquine, reference compound] | 650 ± 310 | 810 ± 780 | 21.9 ± 3.59 | 14.6 ± 0.56 | 650 ± 280 | 14.6 ± 1.27 | 480 ± 340 | 2720 ± 750 | 25.5 ± 2.47 | 15.27 ± 0.13 | 7200 ± 1490 |  | 35 ± 18.7 |  |  | 26.4 |  | 
